We go through 15 molecules from ChEMBL document CHEMBL3102828, “Synthesis and antibacterial activity of a series of novel 9-O-acetyl- 4'-substituted 16-membered macrolides derived from josamycin” (2014).

Usually MIC stands for the least concentration at which growth counts as inhibited.

Assay type in all cases: functional
Experiment [1] deals with Staphylococcus epidermidis. The experiment can be described thus: Antimicrobial activity against methicillin-resistant Staphylococcus epidermidis 09-3 by broth microdilution method. Put shortly: (§1)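 MIC read-out from broth microdilution performed according to CLSI recommendations; each strain was tested in vitro alongside the parent macrolide reference.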
(In general: In broth dilution the organism is exposed to a series of concentrations in liquid medium.)

Experiment [2] has as its system Staphylococcus aureus. The experiment can be described thus: Antimicrobial activity against methicillin-resistant Staphylococcus aureus ATCC 33591 by broth microdilution method. In a few lines:
as §1

In experiment [3] the test system is Staphylococcus aureus. The experiment can be described thus: Antimicrobial activity against methicillin-resistant Staphylococcus aureus 09-13 by broth microdilution method. In a few lines:
as §1

Experiment [4] concerns Staphylococcus epidermidis. The experiment can be described thus: Antimicrobial activity against methicillin-sensitive Staphylococcus epidermidis 09-9 by broth microdilution method. Put shortly:
(§2)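 MICs determined by broth microdilution as recommended by CLSI. Tested against a panel of five S. aureus strains and three S. epidermidis strains. ATCC 29213, 15 and 09–06 are methicillin-sensitive S. aureus. Josamycin served as the reference.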

Experiment [5] concerns Staphylococcus aureus. The experiment in a line: Antimicrobial activity against methicillin-sensitive Staphylococcus aureus 09-6 by broth microdilution method. In a few lines: as §2
Experiment [6] concerns Staphylococcus aureus. The experiment can be described thus: Antimicrobial activity against methicillin-sensitive Staphylococcus aureus ATCC 29213 by broth microdilution method. Put shortly: as §2
Experiment [7] relates to Staphylococcus epidermidis. The experiment can be described thus: Antimicrobial activity against methicillin-sensitive Staphylococcus epidermidis ATCC 12228 by broth microdilution method. Put shortly:
as §2

Experiment [8] concerns Staphylococcus aureus. The experiment in a line: Antimicrobial activity against methicillin-sensitive Staphylococcus aureus 15 by broth microdilution method. In a few lines:
as §2

Molecules are shown by their SMILES. Converted amounts (≈) assume the structure as drawn.

As for `CCCC(=O)O[C@H]1[C@H](N(C)C)[C@@H](O)[C@H](O[C@H]2[C@@H](CC=O)C[C@@H](C)[C@@H](OC(C)=O)/C=C/C=C/C[C@@H](C)OC(=O)C[C@@H](OC(C)=O)[C@@H]2OC)O[C@@H]1C`, the MIC in experiment [1] was greater than 64 mg/L; against Staphylococcus aureus [2] it was greater than 64 mg/L; against Staphylococcus aureus [3], greater than 64 mg/L; in experiment [4], 4 mg/L (≈ 5.62 µM); with Staphylococcus aureus [5], 4 mg/L (≈ 5.62 µM); in the experiment with Staphylococcus aureus [6], 4 mg/L (≈ 5.62 µM). Further, the MIC (in experiment [7]; in the experiment with Staphylococcus aureus [8]) was 4 mg/L (≈ 5.62 µM) throughout.
In the case of `CO[C@H]1/C=C\C(=O)O[C@H](C)C/C=C/C=C/[C@H](O)[C@H](C)C[C@H](CC=O)[C@@H]1O[C@@H]1O[C@H](C)[C@@H](O)[C@H](N(C)C)[C@H]1O`, the MIC (in experiment [1]; with Staphylococcus aureus [2]; in the experiment on Staphylococcus aureus [3]; in experiment [4]; against Staphylococcus aureus [5]; in the experiment on Staphylococcus aureus [6]) was greater than 32 mg/L each time. In addition, the MIC (in experiment [7]; with Staphylococcus aureus [8]) was greater than 32 mg/L in each case.
In the case of `CO[C@@H]1[C@@H](O[C@@H]2O[C@H](C)[C@@H](OC(=O)c3ccccc3)[C@H](N(C)C)[C@H]2O)[C@@H](CC=O)C[C@@H](C)[C@@H](OC(C)=O)/C=C/C=C/C[C@@H](C)OC(=O)C[C@H]1OC(C)=O`, the MIC in experiment [1] was greater than 64 mg/L; in the experiment with Staphylococcus aureus [2], greater than 64 mg/L; in the experiment on Staphylococcus aureus [3] it was greater than 64 mg/L; in experiment [4], 8 mg/L (≈ 10.7 µM); with Staphylococcus aureus [5], 8 mg/L (≈ 10.7 µM); against Staphylococcus aureus [6], 8 mg/L (≈ 10.7 µM). Further, the MIC (in experiment [7]; with Staphylococcus aureus [8]) was 8 mg/L (≈ 10.7 µM) each time.
Turning to `CO[C@H]1/C=C\C(=O)O[C@H](C)C/C=C/C=C/[C@H](OC(C)=O)[C@H](C)C[C@H](CC=O)[C@@H]1O[C@@H]1O[C@H](C)[C@@H](OC(=O)Nc2ccc(C(F)(F)F)cc2)[C@H](N(C)C)[C@H]1O`, the minimum inhibitory concentration (MIC) (in experiment [1]; against Staphylococcus aureus [2]; against Staphylococcus aureus [3]; in experiment [4]; against Staphylococcus aureus [5]; in the experiment on Staphylococcus aureus [6]) was greater than 64 mg/L each time. For the same molecule, the MIC (in experiment [7]; in the experiment on Staphylococcus aureus [8]) was greater than 64 mg/L each time.
Regarding `CO[C@@H]1[C@@H](O[C@@H]2O[C@H](C)[C@@H](OC(=O)/C=C/c3ccnc4ccccc34)[C@H](N(C)C)[C@H]2O)[C@@H](CC=O)C[C@@H](C)[C@@H](OC(C)=O)/C=C/C=C/C[C@@H](C)OC(=O)C[C@H]1OC(C)=O`, the MIC is greater than 64 mg/L in experiment [1]; greater than 64 mg/L against Staphylococcus aureus [2]; greater than 64 mg/L in the experiment with Staphylococcus aureus [3]; 8 mg/L (≈ 9.72 µM) in experiment [4]; 8 mg/L (≈ 9.72 µM) against Staphylococcus aureus [5]; 8 mg/L (≈ 9.72 µM) against Staphylococcus aureus [6]. The MIC stood at 8 mg/L (≈ 9.72 µM) in experiment [7] and 16 mg/L (≈ 19.4 µM) against Staphylococcus aureus [8].
Take `CO[C@@H]1[C@@H](O[C@@H]2O[C@H](C)[C@@H](O)[C@H](N(C)C)[C@H]2O)[C@@H](CC=O)C[C@@H](C)[C@@H](OC(C)=O)/C=C/C=C/C[C@@H](C)OC(=O)C[C@H]1OC(C)=O`: the MIC is greater than 32 mg/L in experiment [1]; greater than 32 mg/L in the experiment with Staphylococcus aureus [2]; greater than 32 mg/L with Staphylococcus aureus [3]; 16 mg/L (≈ 24.9 µM) in experiment [4]; 16 mg/L (≈ 24.9 µM) in the experiment with Staphylococcus aureus [5]; 16 mg/L (≈ 24.9 µM) against Staphylococcus aureus [6]. Moreover, the MIC (in experiment [7]; with Staphylococcus aureus [8]) was 16 mg/L (≈ 24.9 µM) in each case.
For `COc1ccc(C(=O)O[C@H]2[C@H](N(C)C)[C@@H](O)[C@H](O[C@H]3[C@@H](CC=O)C[C@@H](C)[C@@H](OC(C)=O)/C=C/C=C/C[C@@H](C)OC(=O)C[C@@H](OC(C)=O)[C@@H]3OC)O[C@@H]2C)cc1`, the minimum inhibitory concentration (MIC) is greater than 64 mg/L in experiment [1]; greater than 64 mg/L against Staphylococcus aureus [2]; greater than 64 mg/L against Staphylococcus aureus [3]; 8 mg/L (≈ 10.3 µM) in experiment [4]; 8 mg/L (≈ 10.3 µM) against Staphylococcus aureus [5]; 8 mg/L (≈ 10.3 µM) in the experiment on Staphylococcus aureus [6]. The MIC (in experiment [7]; against Staphylococcus aureus [8]) was 8 mg/L (≈ 10.3 µM) in each case.
On to `CO[C@@H]1[C@@H](O[C@@H]2O[C@H](C)[C@@H](OC(=O)Nc3ccc(C(F)(F)F)cc3)[C@H](N(C)C)[C@H]2O)[C@@H](CC=O)C[C@@H](C)[C@@H](OC(C)=O)/C=C/C=C/C[C@@H](C)OC(=O)C[C@H]1OC(C)=O`, for which the MIC (in experiment [1]; in the experiment with Staphylococcus aureus [2]; in the experiment with Staphylococcus aureus [3]; in experiment [4]; against Staphylococcus aureus [5]; in the experiment on Staphylococcus aureus [6]) was greater than 64 mg/L throughout. Further, the minimal inhibitory concentration (MIC) (in experiment [7]; against Staphylococcus aureus [8]) was greater than 64 mg/L throughout.
Take `CO[C@H]1/C=C\C(=O)O[C@H](C)C/C=C/C=C/[C@H](OC(C)=O)[C@H](C)C[C@H](CC=O)[C@@H]1O[C@@H]1O[C@H](C)[C@@H](O)[C@H](N(C)C)[C@H]1O`: the MIC in experiment [1] is greater than 64 mg/L; with Staphylococcus aureus [2] it was greater than 64 mg/L; in the experiment on Staphylococcus aureus [3], greater than 64 mg/L; in experiment [4] it was 64 mg/L (≈ 110 µM); in the experiment on Staphylococcus aureus [5] it was greater than 64 mg/L; in the experiment with Staphylococcus aureus [6] it was greater than 64 mg/L. Further, the MIC in experiment [7] is 64 mg/L (≈ 110 µM); in the experiment with Staphylococcus aureus [8], greater than 64 mg/L.
As to `CO[C@@H]1[C@@H](O[C@@H]2O[C@H](C)[C@@H](OC(=O)CCc3ccccc3)[C@H](N(C)C)[C@H]2O)[C@@H](CC=O)C[C@@H](C)[C@@H](OC(C)=O)/C=C/C=C/C[C@@H](C)OC(=O)C[C@H]1OC(C)=O`, the MIC in experiment [1] is greater than 32 mg/L; in the experiment on Staphylococcus aureus [2], greater than 32 mg/L; against Staphylococcus aureus [3], greater than 32 mg/L; in experiment [4] it was 4 mg/L (≈ 5.17 µM); against Staphylococcus aureus [5], 4 mg/L (≈ 5.17 µM); against Staphylococcus aureus [6] it was 4 mg/L (≈ 5.17 µM). In addition, the MIC in experiment [7] was 4 mg/L (≈ 5.17 µM); against Staphylococcus aureus [8], 8 mg/L (≈ 10.3 µM).
Consider `CO[C@@H]1[C@@H](O[C@@H]2O[C@H](C)[C@@H](OC(=O)c3ccc([N+](=O)[O-])cc3)[C@H](N(C)C)[C@H]2O)[C@@H](CC=O)C[C@@H](C)[C@@H](OC(C)=O)/C=C/C=C/C[C@@H](C)OC(=O)C[C@H]1OC(C)=O`, for which the MIC is greater than 64 mg/L in experiment [1]; greater than 64 mg/L against Staphylococcus aureus [2]; greater than 64 mg/L against Staphylococcus aureus [3]; 32 mg/L (≈ 40.5 µM) in experiment [4]; 32 mg/L (≈ 40.5 µM) against Staphylococcus aureus [5]; 32 mg/L (≈ 40.5 µM) against Staphylococcus aureus [6]. For the same molecule, the minimal inhibitory concentration (MIC) in experiment [7] is 32 mg/L (≈ 40.5 µM); against Staphylococcus aureus [8], greater than 64 mg/L.
As for `CO[C@@H]1[C@@H](O[C@@H]2O[C@H](C)[C@@H](OC(=O)/C=C/c3ccccc3)[C@H](N(C)C)[C@H]2O)[C@@H](CC=O)C[C@@H](C)[C@@H](OC(C)=O)/C=C/C=C/C[C@@H](C)OC(=O)C[C@H]1OC(C)=O`, the MIC is greater than 32 mg/L in experiment [1]; greater than 32 mg/L in the experiment on Staphylococcus aureus [2]; greater than 32 mg/L against Staphylococcus aureus [3]; 4 mg/L (≈ 5.18 µM) in experiment [4]; 8 mg/L (≈ 10.4 µM) with Staphylococcus aureus [5]; 8 mg/L (≈ 10.4 µM) with Staphylococcus aureus [6]. For the same molecule, the MIC is 4 mg/L (≈ 5.18 µM) in experiment [7] and greater than 32 mg/L in the experiment on Staphylococcus aureus [8].
For `CO[C@H]1/C=C\C(=O)O[C@H](C)C/C=C/C=C/[C@H](O)[C@H](C)C[C@H](CC=O)[C@@H]1O[C@@H]1O[C@H](C)[C@@H](OC(=O)Nc2ccc(C(F)(F)F)cc2)[C@H](N(C)C)[C@H]1O`, the MIC (in experiment [1]; against Staphylococcus aureus [2]; against Staphylococcus aureus [3]; in experiment [4]; against Staphylococcus aureus [5]; in the experiment on Staphylococcus aureus [6]) was greater than 64 mg/L throughout. The MIC (in experiment [7]; against Staphylococcus aureus [8]) was greater than 64 mg/L in each case.
For the molecule `CO[C@@H]1[C@@H](O[C@@H]2O[C@H](C)[C@@H](OC(=O)CC(C)C)[C@H](N(C)C)[C@H]2O)[C@@H](CC=O)C[C@@H](C)[C@@H](OC(C)=O)/C=C/C=C/C[C@@H](C)OC(=O)C[C@H]1OC(C)=O`, the MIC in experiment [1] is greater than 64 mg/L; in the experiment on Staphylococcus aureus [2], greater than 64 mg/L; against Staphylococcus aureus [3], greater than 64 mg/L; in experiment [4], 8 mg/L (≈ 11 µM); in the experiment with Staphylococcus aureus [5], 8 mg/L (≈ 11 µM); in the experiment on Staphylococcus aureus [6], 8 mg/L (≈ 11 µM). Also, the MIC (in experiment [7]; in the experiment on Staphylococcus aureus [8]) was 8 mg/L (≈ 11 µM) in each case.
In the case of `CO[C@@H]1[C@@H](O[C@@H]2O[C@H](C)[C@@H](O[C@H]3C[C@@](C)(O)[C@@H](OC(=O)CC(C)C)[C@H](C)O3)[C@H](N(C)C)[C@H]2O)[C@@H](CC=O)C[C@@H](C)[C@@H](O)/C=C/C=C/C[C@@H](C)OC(=O)C[C@H]1OC(C)=O` [JOSAMYCIN], the MIC was greater than 32 mg/L in experiment [1]; greater than 32 mg/L in the experiment with Staphylococcus aureus [2]; 32 mg/L (≈ 38.6 µM) in the experiment with Staphylococcus aureus [3]; 2 mg/L (≈ 2.42 µM) in experiment [4]; 1 mg/L (≈ 1.21 µM) against Staphylococcus aureus [5]; 1 mg/L (≈ 1.21 µM) in the experiment with Staphylococcus aureus [6]. Besides, the MIC stood at 1 mg/L (≈ 1.21 µM) in experiment [7] and 2 mg/L (≈ 2.42 µM) against Staphylococcus aureus [8].
